One block for each compound: values may come before it. Activity calls are given as the source filed them. The calls are words filed in the database; no cut-off is given here.
Tests used:
[1] = target: Hydroxycarboxylic acid receptor 3 (Homo sapiens) (UniProt P49019); assay: Agonist activity at human GPR109b assessed as decrease in forskolin-stimulated cAMP production by HTRF assay; type: functional
Mus musculus [2] = assay: Toxicity in C57/Bl6 mouse assessed as increase in cutaneous blood flow in ear at 100 mg/kg, ip after 5 mins relative to vehicle treated control by laser doppler flowmetry; type: organism-based; parameters: dose 100 mg/kg, route intraperitoneal; conditions: in vivo
Summary of the method: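 Male C57/Bl6 mice (8–10 weeks, ~25 g) anesthetized with Nembutal ip (80 mg/10 mL/kg). Ear perfusion recorded by laser Doppler imaging: 3 min baseline, then vehicle (PBS, 40% HPBCD or 0.5% methylcellulose) or compound given ip at 5 mL/kg through a preinserted syringe, with readings for ~15 min. Expressed as % change of perfusion over baseline.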

Rattus norvegicus [3] = assay: Antidyslipedic activity in fasted Sprague-Dawley rat assessed as decrease in free fatty acid level at 0.001 mg/kg, po by NEFA C-free fatty acid assay; type: functional, organism-based; parameters: dose 0.001 mg/kg
Summary of the method: (§1)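 Male Sprague-Dawley rats fasted, compound by oral gavage, serial plasma sampling after dosing for free fatty acids over a time course; vehicle-dosed control group.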

Cytochrome P450 2D6 = Cytochrome P450 2D6 (Homo sapiens, UniProt P10635); assay: Activity at CYP2D6; type: ADME
Cytochrome P450 2D6, sequence (P10635 whole entry): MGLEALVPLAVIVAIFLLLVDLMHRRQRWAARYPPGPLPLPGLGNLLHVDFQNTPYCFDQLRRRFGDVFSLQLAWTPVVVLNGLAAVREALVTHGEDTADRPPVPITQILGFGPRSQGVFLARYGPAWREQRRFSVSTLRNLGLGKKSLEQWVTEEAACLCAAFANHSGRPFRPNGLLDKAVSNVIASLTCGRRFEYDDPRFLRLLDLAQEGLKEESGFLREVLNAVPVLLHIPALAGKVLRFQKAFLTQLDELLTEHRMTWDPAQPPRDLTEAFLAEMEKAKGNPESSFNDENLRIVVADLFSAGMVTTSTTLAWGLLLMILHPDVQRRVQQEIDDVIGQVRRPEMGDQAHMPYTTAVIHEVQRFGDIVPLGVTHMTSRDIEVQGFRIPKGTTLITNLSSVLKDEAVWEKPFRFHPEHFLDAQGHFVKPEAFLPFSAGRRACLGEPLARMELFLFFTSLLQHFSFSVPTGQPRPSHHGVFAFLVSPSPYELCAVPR

Cytochrome P450 2C8 = target: T1, Cytochrome P450 2C8 (Homo sapiens, UniProt P10632); assay: Activity at CYP2C8; type: ADME
T1 sequence (P10632 whole entry): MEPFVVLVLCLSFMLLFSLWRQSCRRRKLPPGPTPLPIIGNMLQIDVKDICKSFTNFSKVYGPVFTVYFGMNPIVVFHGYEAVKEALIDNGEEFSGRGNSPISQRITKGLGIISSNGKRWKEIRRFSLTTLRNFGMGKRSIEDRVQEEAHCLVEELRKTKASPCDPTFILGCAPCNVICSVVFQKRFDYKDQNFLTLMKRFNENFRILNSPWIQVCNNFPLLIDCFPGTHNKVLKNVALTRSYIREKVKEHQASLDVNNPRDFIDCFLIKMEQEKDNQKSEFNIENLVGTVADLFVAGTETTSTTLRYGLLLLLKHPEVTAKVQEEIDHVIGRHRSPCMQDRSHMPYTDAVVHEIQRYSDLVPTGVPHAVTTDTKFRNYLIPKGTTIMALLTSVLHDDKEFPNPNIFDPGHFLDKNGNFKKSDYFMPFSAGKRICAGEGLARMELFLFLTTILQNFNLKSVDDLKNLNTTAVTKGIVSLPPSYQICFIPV

Cytochrome P450 2C9 = Cytochrome P450 2C9 (Homo sapiens, UniProt P11712); assay: Activity at CYP2C9; type: ADME
Cytochrome P450 2C9, sequence (P11712 whole entry): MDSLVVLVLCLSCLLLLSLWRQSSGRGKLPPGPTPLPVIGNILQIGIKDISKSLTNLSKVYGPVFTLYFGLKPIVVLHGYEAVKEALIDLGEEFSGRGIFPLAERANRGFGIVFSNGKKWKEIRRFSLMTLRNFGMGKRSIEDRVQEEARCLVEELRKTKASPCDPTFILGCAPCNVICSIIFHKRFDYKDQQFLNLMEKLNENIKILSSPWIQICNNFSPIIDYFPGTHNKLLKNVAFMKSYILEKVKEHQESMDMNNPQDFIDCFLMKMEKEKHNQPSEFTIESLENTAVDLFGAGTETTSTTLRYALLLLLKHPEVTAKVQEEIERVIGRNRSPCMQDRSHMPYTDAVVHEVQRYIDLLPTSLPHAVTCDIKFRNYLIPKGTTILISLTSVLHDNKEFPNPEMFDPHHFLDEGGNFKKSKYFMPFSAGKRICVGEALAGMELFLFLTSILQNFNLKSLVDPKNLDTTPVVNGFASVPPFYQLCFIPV

Cytochrome P450 3A4 = Cytochrome P450 3A4 (Homo sapiens, UniProt P08684); assay: Activity at CYP3A4; type: ADME
Cytochrome P450 3A4, sequence (P08684 whole entry): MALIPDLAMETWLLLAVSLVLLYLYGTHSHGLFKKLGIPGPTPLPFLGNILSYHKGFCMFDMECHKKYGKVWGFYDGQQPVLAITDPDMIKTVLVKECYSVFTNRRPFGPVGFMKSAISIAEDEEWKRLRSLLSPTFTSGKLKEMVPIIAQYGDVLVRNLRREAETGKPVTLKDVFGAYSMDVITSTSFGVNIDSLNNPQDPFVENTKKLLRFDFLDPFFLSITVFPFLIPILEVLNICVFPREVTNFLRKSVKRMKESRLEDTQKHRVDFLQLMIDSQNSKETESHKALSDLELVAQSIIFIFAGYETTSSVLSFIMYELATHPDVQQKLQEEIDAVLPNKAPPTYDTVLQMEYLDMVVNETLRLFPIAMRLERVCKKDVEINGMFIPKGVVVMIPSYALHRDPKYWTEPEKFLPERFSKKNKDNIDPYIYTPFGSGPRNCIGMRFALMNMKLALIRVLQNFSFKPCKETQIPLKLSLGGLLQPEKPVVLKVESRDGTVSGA

Rattus norvegicus [4] = assay: Antidyslipedic activity in fasted Sprague-Dawley rat assessed as decrease in free fatty acid level at 0.01 to 100 mg/kg, po by NEFA C-free fatty acid assay; type: functional; parameters: scale not given: the % may be the effect or the level left; conditions: dose mg/kg 0.01-100; summary of the method: as §1
Rattus norvegicus [5] = assay: Antidyslipedic activity in fasted Sprague-Dawley rat assessed as decrease in free fatty acid level at 0.1 to 30 mg/kg, po by NEFA C-free fatty acid assay; type: functional; parameters: scale not given: the % may be the effect or the level left; conditions: dose mg/kg 0.1-30; summary of the method: as §1
[6] = Blood clearance in mouse; type: ADME, organism-based; conditions: whole blood
Summary of the method: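 Pharmacokinetics across species; for mice, clearance determined in blood rather than plasma following dosing.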

[7] = Volume of distribution in mouse; type: ADME, organism-based; conditions: in vivo
[8] = Terminal half life in mouse; type: ADME, organism-based; conditions: in vivo, read-out: beta t1/2 (converted)
Mus musculus [9] = assay: Dose normalized Cmax in po dosed mouse; type: ADME, organism-based; conditions: in vivo
Mus musculus [10] = assay: Dose normalized AUC in po dosed mouse; type: ADME, organism-based; conditions: in vivo
[11] = Oral bioavailability in mouse; type: ADME, organism-based; conditions: in vivo
[12] = Plasma clearance in Sprague-Dawley rat at 2 mg/kg, iv; type: ADME, organism-based; parameters: dose 2 mg/kg, route intravenous
Summary of the method: (§2)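 Male Sprague-Dawley rats were dosed at 10 mg/kg po or 2 mg/kg iv in 80% PEG400/20% phosphate-buffered saline, fasted overnight before the oral dose. Jugular blood was sampled serially from 0.25 to 21 h over 24 h, and heparinized plasma was prepared. Drug was assayed by HPLC/MS/MS (quantitation range 1–2000 ng/mL).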

[13] = Volume of distribution in Sprague-Dawley rat at 2 mg/kg, iv; type: ADME, organism-based; parameters: dose 2 mg/kg, route intravenous; conditions: in vivo
Summary of the method: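 Male Sprague–Dawley rats dosed iv at 2 mg/kg in 80% PEG400/20% phosphate buffered saline. Jugular vein blood was serially sampled over 24 h, and plasma was prepared from sodium heparin blood. Plasma was analysed by HPLC/MS/MS (LLOQ 1 ng/mL, ULOQ 2000 ng/mL).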

[14] = Terminal half life in Sprague-Dawley rat at 2 mg/kg, iv; type: ADME, organism-based; parameters: dose 2 mg/kg, route intravenous; conditions: in vivo, read-out: beta t1/2 (converted); summary of the method: as §2
Rattus norvegicus [15] = assay: Dose normalized Cmax in Sprague-Dawley rat at 10 mg/kg, po; type: ADME, organism-based; parameters: dose 10 mg/kg, route oral; conditions: in vivo; summary of the method: as §2
Rattus norvegicus [16] = assay: Dose normalized AUC in Sprague-Dawley rat at 10 mg/kg, po; type: ADME, organism-based; parameters: dose 10 mg/kg, route oral; conditions: in vivo; summary of the method: as §2
[17] = Oral bioavailability in Sprague-Dawley rat at 10 mg/kg; type: ADME, organism-based; conditions: in vivo; summary of the method: as §2
[18] = Plasma clearance in dog; type: ADME, organism-based, Canis lupus familiaris
[19] = Volume of distribution in dog; type: ADME, organism-based, Canis lupus familiaris; conditions: in vivo
[20] = Terminal half life in dog; type: ADME, organism-based, Canis lupus familiaris; conditions: in vivo, read-out: beta t1/2 (converted)
Canis familiaris [21] = assay: Dose normalized Cmax in po dosed dog; type: ADME, organism-based, Canis lupus familiaris; conditions: in vivo
Canis familiaris [22] = assay: Dose normalized AUC in po dosed dog; type: ADME, organism-based, Canis lupus familiaris; conditions: in vivo
[23] = Oral bioavailability in dog; type: ADME, organism-based, Canis lupus familiaris; conditions: in vivo

Hydroxycarboxylic acid receptor 3 (Homo sapiens), sequence (P49019 whole entry): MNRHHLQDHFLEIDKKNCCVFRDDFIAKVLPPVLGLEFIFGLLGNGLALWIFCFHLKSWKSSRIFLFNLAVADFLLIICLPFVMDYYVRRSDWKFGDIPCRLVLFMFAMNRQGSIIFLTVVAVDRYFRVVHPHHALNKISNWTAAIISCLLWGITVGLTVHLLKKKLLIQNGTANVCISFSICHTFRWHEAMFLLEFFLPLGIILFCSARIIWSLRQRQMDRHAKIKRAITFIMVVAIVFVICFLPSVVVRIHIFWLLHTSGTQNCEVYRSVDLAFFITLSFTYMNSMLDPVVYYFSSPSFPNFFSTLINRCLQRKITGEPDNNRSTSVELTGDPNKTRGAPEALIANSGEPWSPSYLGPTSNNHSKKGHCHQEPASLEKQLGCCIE

SMILES: CC(C)[C@@H]1[C@@H]2Cc3c(C(=O)O)n[nH]c3[C@@H]21 (racemic)
Activity [1]: inactive

SMILES: O=C(O)c1cccnc1 [NIACIN]
Activity [1]: inactive
Activity (Mus musculus [2]): 60%

SMILES: C[C@H]1[C@H]2Cc3c(C(=O)O)n[nH]c3[C@@H]12
Activity [1]: inactive

SMILES: O=C(O)c1n[nH]c2c1CC1CC21 (racemic)
Activity [1]: inactive

SMILES: C[C@H]1[C@@H]2Cc3c(C(=O)O)n[nH]c3[C@H]12
Activity [1]: inactive

SMILES: C1Cc2[nH]nc(-c3nn[nH]n3)c2C1
Activity [1]: inactive

SMILES: C[C@@H]1[C@H]2Cc3c(C(=O)O)n[nH]c3[C@@H]12
Activity [1]: inactive

SMILES: O=C(O)c1n[nH]c2c1C[C@H]1[C@@H](COc3ccccc3)[C@@H]21 (racemic)
Activity [1]: inactive

SMILES: C=C[C@@H]1[C@@H]2Cc3c(C(=O)O)n[nH]c3[C@H]12 (racemic)
Activity [1]: inactive

SMILES: O=C(O)c1n[nH]c2c1C[C@H]1[C@H](Cc3ccccc3)[C@@H]21 (racemic)
Activity [1]: inactive

SMILES: C[C@H]1[C@@H]2Cc3c(C(=O)O)n[nH]c3[C@H]12 (racemic)
Activity [1]: inactive

SMILES: O=C(O)c1n[nH]c2c1C[C@H]1[C@H](c3ccccc3)[C@@H]21 (racemic)
Activity [1]: inactive

SMILES: O=C(O)c1n[nH]c2c1C[C@@H]1[C@H]2[C@@H]1C1CC1 (racemic)
Activity [1]: inactive

SMILES: CC1(C)C2Cc3c(C(=O)O)n[nH]c3C21 (racemic)
Activity [1]: inactive

SMILES: O=C(O)c1n[nH]c2c1C[C@H]1[C@@H](CC3CC3)[C@@H]21 (racemic; form 2)
Activity [1]: inactive

SMILES: O=C(O)c1n[nH]c2c1C[C@H]1[C@@H](CC3CC3)[C@@H]21 (racemic; form 1)
Activity [1]: inactive

SMILES: C=C[C@H]1[C@@H]2Cc3c(C(=O)O)n[nH]c3[C@H]12 (racemic)
Activity [1]: inactive

SMILES: C[C@@H]1[C@@H]2Cc3c(C(=O)O)n[nH]c3[C@H]12 [listing 1 of 2 here]
Activity [1]: inactive
Activity (Rattus norvegicus [3]): inactive

SMILES: C[C@@H]1[C@@H]2Cc3c(C(=O)O)n[nH]c3[C@H]12 (racemic)
Activity [1]: inactive

The next lines start with results.

Activity [1]: inactive
SMILES: CCOC[C@H]1[C@@H]2Cc3c(C(=O)O)n[nH]c3[C@H]12 (racemic)

Activity [1]: inactive
SMILES: CCCCC[C@H]1[C@@H]2Cc3c(C(=O)O)n[nH]c3[C@H]12 (racemic)

Activity [1]: inactive
SMILES: COC[C@@H]1[C@@H]2Cc3c(C(=O)O)n[nH]c3[C@H]12 (racemic)

Activity [1]: inactive
SMILES: CCOC[C@@H]1[C@@H]2Cc3c(C(=O)O)n[nH]c3[C@H]12 (racemic)

Activity [1]: inactive
SMILES: CCCC[C@H]1[C@@H]2Cc3c(C(=O)O)n[nH]c3[C@H]12 (racemic)

Activity [1]: inactive
SMILES: CCCC[C@@H]1[C@@H]2Cc3c(C(=O)O)n[nH]c3[C@H]12 (racemic)

Activity [1]: inactive
SMILES: CC(C)C[C@H]1[C@@H]2Cc3c(C(=O)O)n[nH]c3[C@@H]21 (racemic)

Activity [1]: inactive
SMILES: CC[C@@H]1[C@@H]2Cc3c(C(=O)O)n[nH]c3[C@H]12 (racemic; form 1)

Activity [1]: inactive
SMILES: CSC[C@H]1[C@@H]2Cc3c(C(=O)O)n[nH]c3[C@H]12 (racemic)

Activity [1]: inactive
SMILES: CCC[C@@H]1[C@@H]2Cc3c(C(=O)O)n[nH]c3[C@H]12 (racemic)

Activity [1]: inactive
SMILES: CC(C)CC[C@H]1[C@@H]2Cc3c(C(=O)O)n[nH]c3[C@H]12 (racemic)

Activity [1]: inactive
SMILES: C=CC[C@H]1[C@@H]2Cc3c(C(=O)O)n[nH]c3[C@H]12 (racemic)

Activity [1]: inactive
SMILES: CC[C@H]1[C@@H]2Cc3c(C(=O)O)n[nH]c3[C@H]12 (racemic)

Activity [1]: inactive
SMILES: C=CC[C@@H]1[C@@H]2Cc3c(C(=O)O)n[nH]c3[C@H]12 (racemic)

Activity [1]: inactive
SMILES: CC[C@@H]1[C@@H]2Cc3c(C(=O)O)n[nH]c3[C@H]12 (racemic; form 2)

Activity [1]: inactive
SMILES: COC[C@H]1[C@@H]2Cc3c(C(=O)O)n[nH]c3[C@H]12 (racemic)

Activity [1]: inactive
SMILES: CC(C)C[C@@H]1[C@@H]2Cc3c(C(=O)O)n[nH]c3[C@H]12 (racemic)

Activity [1]: inactive
SMILES: CCCCC[C@@H]1[C@@H]2Cc3c(C(=O)O)n[nH]c3[C@H]12 (racemic)

Activity [1]: inactive
SMILES: CCC[C@H]1[C@@H]2Cc3c(C(=O)O)n[nH]c3[C@H]12 (racemic)

Activity (Cytochrome P450 2D6): Not Active
Activity (Cytochrome P450 2C8): Not Active
Activity (Cytochrome P450 2C9): Not Active
Activity (Cytochrome P450 3A4): Not Active
clearance [6]: 35 mL/min/kg
Vd [7]: 0.61 L/kg
half-life [8]: 18 min
Cmax/dose (Mus musculus [9]): 1.5 µM·kg/mg
AUC/dose (Mus musculus [10]): 1.4 µM·kg·h/mg
bioavailability [11]: 51%
clearance [12]: 17 mL/min/kg
Vd [13]: 0.53 L/kg
half-life [14]: 144 min
Cmax/dose (Rattus norvegicus [15]): 5 µM·kg/mg
AUC/dose (Rattus norvegicus [16]): 5.1 µM·kg·h/mg
bioavailability [17]: 90%
clearance [18]: 2.4 mL/min/kg
Vd [19]: 0.22 L/kg
half-life [20]: 126 min
Cmax/dose (Canis familiaris [21]): 26 µM·kg/mg
AUC/dose (Canis familiaris [22]): 44.4 µM·kg·h/mg
bioavailability [23]: 100%
SMILES: C[C@@H]1[C@@H]2Cc3c(C(=O)O)n[nH]c3[C@H]12 [listing 2 of 2 here]
Activity (Rattus norvegicus [4]): 90%
Activity (Rattus norvegicus [5]): 90%
Activity (Mus musculus [2]): 30%

Activity [1]: inactive
SMILES: CSC[C@@H]1[C@@H]2Cc3c(C(=O)O)n[nH]c3[C@H]12 (racemic)

Activity [1]: inactive
SMILES: CC(C)CC[C@@H]1[C@@H]2Cc3c(C(=O)O)n[nH]c3[C@H]12 (racemic)

Source: ChEMBL document CHEMBL2057168, “(1aR,5aR)1a,3,5,5a-Tetrahydro-1H-2,3-diaza-cyclopropa[a]pentalene-4-carboxylic acid (MK-1903): a potent GPR109a agonist that lowers free fatty acids in humans” (J Med Chem, 2012)
